Experimental data from different studies.
Compare with care: the assays were run in different laboratories.
TNKS: Poly [ADP-ribose] polymerase tankyrase-1 (TNKS, Homo sapiens, UniProt O95271)
PSMB6/PSMB5/PSMB7: PSMB6/PSMB5/PSMB7 (Homo sapiens, UniProt P28072+P28074+Q99436)
NTRK3: NT-3 growth factor receptor (NTRK3, Homo sapiens, UniProt Q16288)

SMILES	target	test	system	setting	inhibition [%]
CC(=O)c1nn(CC(=O)N2C[C@H](F)C[C@H]2C(=O)Nc2cccc(Br)n2)c2ccc(-c3cnc(C)nc3)cc12	Dipeptidyl peptidase 4 (DPP4, Homo sapiens, UniProt P27487)	enzyme activity, inhibitor	–	10 µM	-1
Cc1ccc(C)c(NC(=O)CSc2nnc(Cc3cc(=O)[nH]c(=O)[nH]3)n2-c2ccc(Cl)cc2)c1	TNKS	enzyme activity, inhibitor	–	0.1 µM	3
COC(=O)[C@@]12Oc3c(c(O)cc4c3[C@@H]3C=C[C@]5(C4)C(=C(O)c4c(O)cc(C)cc4[C@@H]5OC(C)=O)C3=O)C(O)=C1C(=O)C=C[C@@H]2O	PSMB6/PSMB5/PSMB7	enzyme activity in cells, inhibitor	MCF7	20 µg/mL	13
O=C(Nc1ccc2[nH]ncc2c1)c1cccc(NC(=S)Nc2ccc(C(F)(F)F)cc2)c1	NTRK3	enzyme activity, inhibitor, FRET	–	1 µM	17.3
CN(C)C1CCN(CC#Cc2nn(C3CCCC3)c3nc(NCc4ccccc4)ncc23)C1 (stereo not drawn)	Cyclin-dependent kinase 9, with cyclin T1 (CDK9, Homo sapiens, UniProt P50750)	enzyme activity, inhibitor, FRET	–	0.1 µM	5
CC1=C(/C=C/C(C)=C/C=C/C(C)=C/CO)C(C)(C)CCC1	Prothrombin (Rattus norvegicus, UniProt P18292)	enzyme activity, inhibitor	–	200 µg/mL	46
Ic1cccc2cnccc12	TNKS	enzyme activity, inhibitor	–	10 µM	7
OCc1cc(C(O)CNCCCCCCOCCCCc2ccccc2)ccc1O (stereo not drawn)	C-X-C chemokine receptor type 4 (CXCR4, Homo sapiens, UniProt P61073)	calcium signal, antagonist	U87.CD4.CXCR4	4 µM	11
O=C(Nc1ccc(C(F)(F)F)cc1)Nc1cccc(C(=O)Nc2ccc3[nH]ncc3c2)c1	NTRK3	enzyme activity, inhibitor, FRET	–	1 µM	13.5
COC(=O)c1c(O)ccc(O)c1C(=O)c1c(O)cc2c(c1O)[C@@H]1C=C[C@@]3(C2)[C@@H](OC(C)=O)c2cc(C)cc(O)c2C(=O)C3(O)C1=O (stereo partly drawn)	PSMB6/PSMB5/PSMB7	enzyme activity in cells, inhibitor	MCF7	20 µg/mL	67
CCN1CCN(Cc2ccc(NC(=O)c3ccc(C)c(Oc4ccnc5[nH]ccc45)c3)cc2C(F)(F)F)CC1	Mitogen-activated protein kinase 3 (MAPK3, Homo sapiens, UniProt P27361)	target engagement in cells, inhibitor, chemoproteomics	A-375	0.5 µM	-44.6
CNC(=O)c1cc(Oc2ccc(NC(=O)Nc3ccc(Cl)c(C(F)(F)F)c3)cc2)ccn1	Dual specificity mitogen-activated protein kinase kinase 7 (MAP2K7, Homo sapiens, UniProt O14733)	enzyme activity, inhibitor	–	0.3 µM	9
